Assay [1] addresses C-C chemokine receptor type 8 (Homo sapiens, UniProt P51685). The assay can be described thus: Antagonist activity at human CCR8 expressed in CHOK1 cells assessed as inhibition in CCL1-induced beta-arrestin 2 recruitment at 20 uM incubated for 30 mins followed by CCL1 addition and measured after 90 or 180 mins by pathhunter beta-arrestin assay relative to control. The class given is cell-based. In a few lines:
(§1)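 PathHunter beta-arrestin recruitment, antagonist mode, run at DiscoverX. Cells seeded and held at 37 °C, then preincubated with test sample for 30 min at 37 °C or room temperature (1% vehicle). Agonist then added at EC80 for 90 or 180 min. IC50 comes from concentration–response runs in the same format.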

Assay [2] addresses T1, Muscarinic acetylcholine receptor M4 (Homo sapiens) (UniProt P08173).
T1 sequence (whole entry): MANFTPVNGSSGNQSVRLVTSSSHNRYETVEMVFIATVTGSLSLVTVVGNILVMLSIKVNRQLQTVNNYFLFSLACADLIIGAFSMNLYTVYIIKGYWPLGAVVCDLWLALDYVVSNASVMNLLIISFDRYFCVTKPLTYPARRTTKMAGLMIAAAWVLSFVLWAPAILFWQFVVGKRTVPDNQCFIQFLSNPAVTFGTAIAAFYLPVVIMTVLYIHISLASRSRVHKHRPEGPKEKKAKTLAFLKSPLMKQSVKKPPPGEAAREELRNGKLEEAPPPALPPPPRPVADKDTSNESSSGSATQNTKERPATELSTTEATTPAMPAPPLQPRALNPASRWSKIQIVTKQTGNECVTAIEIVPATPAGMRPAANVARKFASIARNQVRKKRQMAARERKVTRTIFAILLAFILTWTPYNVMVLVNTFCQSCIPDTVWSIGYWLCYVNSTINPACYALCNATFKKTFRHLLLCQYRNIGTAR
Kind of assay: Antagonist activity at human Gs/Gi/o-coupled CHRM4 expressed in CHOK1 cells assessed as inhibition in acetylcholine-induced beta-arrestin 2 recruitment at 20 uM incubated for 30 mins followed by acetylcholine addition and measured after 90 or 180 mins by pathhunter beta-arrestin assay relative to control. The class given is cell-based. In a few lines: as §1

A further assay has as its target Cannabinoid receptor 1 (Homo sapiens, UniProt P21554). Kind of assay: Antagonist activity at human Gi/o-coupled CNR1 expressed in CHOK1 cells assessed as inhibition in CP55940-induced beta-arrestin 2 recruitment at 20 uM incubated for 30 mins followed by CP55940 addition and measured after 90 or 180 mins by pathhunter beta-arrestin assay relative to control. The class given is cell-based. Summed up: as §1

In a further assay the target is Cannabinoid receptor 2 (Homo sapiens, UniProt P34972). The assay can be described thus: Antagonist activity at human Gi/o-coupled CNR2 expressed in CHOK1 cells assessed as inhibition in CP55940-induced beta-arrestin 2 recruitment at 20 uM incubated for 30 mins followed by CP55940 addition and measured after 90 or 180 mins by pathhunter beta-arrestin assay relative to control. The class given is cell-based. In a few lines: as §1
Cannabinoid receptor 2, sequence (P34972 whole entry): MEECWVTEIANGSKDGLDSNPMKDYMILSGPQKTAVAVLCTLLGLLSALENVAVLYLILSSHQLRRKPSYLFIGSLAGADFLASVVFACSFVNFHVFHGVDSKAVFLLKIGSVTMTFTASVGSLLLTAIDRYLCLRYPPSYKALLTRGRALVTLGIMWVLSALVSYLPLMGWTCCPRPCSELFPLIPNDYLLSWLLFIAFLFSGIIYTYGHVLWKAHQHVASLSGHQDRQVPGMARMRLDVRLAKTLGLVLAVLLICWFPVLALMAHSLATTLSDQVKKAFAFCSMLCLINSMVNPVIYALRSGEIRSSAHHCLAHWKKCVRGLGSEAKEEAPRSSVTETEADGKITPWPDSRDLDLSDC

The target of assay [3] is C-X-C chemokine receptor type 4 (Homo sapiens) (UniProt P61073). Kind of assay: Antagonist activity at human Gi/o-coupled CXCR4 expressed in mouse C2C12 cells assessed as inhibition in CXCL12-induced beta-arrestin 2 recruitment at 20 uM incubated for 30 mins followed by CXCL12 addition and measured after 90 or 180 mins by pathhunter beta-arrestin assay relative to control. The class given is cell-based. Summed up:
as §1

Assay [4] concerns the target D(2) dopamine receptor (Homo sapiens) (UniProt P14416). The assay can be described thus: Antagonist activity at human Gi/o-coupled DRD2L expressed in CHOK1 cells assessed as inhibition in dopamine-induced beta-arrestin 2 recruitment at 20 uM incubated for 30 mins followed by dopamine addition and measured after 90 or 180 mins by pathhunter beta-arrestin assay relative to control. The class given is cell-based. Summed up:
as §1

The target in assay [5] is T2, Glucose-dependent insulinotropic receptor (Homo sapiens) (UniProt Q8TDV5).
T2 sequence (whole entry): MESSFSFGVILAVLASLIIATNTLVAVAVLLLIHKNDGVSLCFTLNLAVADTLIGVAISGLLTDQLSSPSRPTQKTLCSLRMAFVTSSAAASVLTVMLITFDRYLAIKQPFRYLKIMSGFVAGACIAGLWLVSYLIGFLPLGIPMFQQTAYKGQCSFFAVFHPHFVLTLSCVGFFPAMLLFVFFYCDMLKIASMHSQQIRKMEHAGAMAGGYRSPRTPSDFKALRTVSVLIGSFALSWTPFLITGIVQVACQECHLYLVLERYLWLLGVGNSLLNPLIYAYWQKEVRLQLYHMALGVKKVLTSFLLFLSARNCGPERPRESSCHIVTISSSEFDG
The assay can be described thus: Antagonist activity at human GPR119 assessed as inhibition in oleoylethanolamide-induced beta-arrestin 2 recruitment at 20 uM incubated for 30 mins followed by oleoylethanolamide addition and measured after 90 or 180 mins by pathhunter beta-arrestin assay relative to control. In a few lines:
as §1

Assay [6] concerns the target T3, Orexin receptor type 2 (Homo sapiens) (UniProt O43614).
T3 sequence (whole entry): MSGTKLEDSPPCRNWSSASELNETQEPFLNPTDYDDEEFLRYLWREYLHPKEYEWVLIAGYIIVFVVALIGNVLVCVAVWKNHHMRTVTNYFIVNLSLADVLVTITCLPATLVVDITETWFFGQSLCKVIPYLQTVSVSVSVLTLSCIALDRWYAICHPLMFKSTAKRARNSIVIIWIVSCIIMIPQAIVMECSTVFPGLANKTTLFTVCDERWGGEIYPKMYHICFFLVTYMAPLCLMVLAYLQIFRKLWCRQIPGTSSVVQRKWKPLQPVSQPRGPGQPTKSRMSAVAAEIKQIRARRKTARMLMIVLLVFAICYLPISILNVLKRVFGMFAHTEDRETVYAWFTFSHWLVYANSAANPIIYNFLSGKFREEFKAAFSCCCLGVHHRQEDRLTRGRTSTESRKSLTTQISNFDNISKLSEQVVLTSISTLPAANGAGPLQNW
Kind of assay: Antagonist activity at human Gq-coupled HCRTR2 expressed in CHOK1 cells assessed as inhibition in Orexin A-induced beta-arrestin 2 recruitment at 20 uM incubated for 30 mins followed by Orexin A addition and measured after 90 or 180 mins by pathhunter beta-arrestin assay relative to control. The class given is cell-based. In a few lines:
as §1

Assay [7] deals with T4, Neuropeptide S receptor (Homo sapiens) (UniProt Q6W5P4).
T4 sequence (whole entry): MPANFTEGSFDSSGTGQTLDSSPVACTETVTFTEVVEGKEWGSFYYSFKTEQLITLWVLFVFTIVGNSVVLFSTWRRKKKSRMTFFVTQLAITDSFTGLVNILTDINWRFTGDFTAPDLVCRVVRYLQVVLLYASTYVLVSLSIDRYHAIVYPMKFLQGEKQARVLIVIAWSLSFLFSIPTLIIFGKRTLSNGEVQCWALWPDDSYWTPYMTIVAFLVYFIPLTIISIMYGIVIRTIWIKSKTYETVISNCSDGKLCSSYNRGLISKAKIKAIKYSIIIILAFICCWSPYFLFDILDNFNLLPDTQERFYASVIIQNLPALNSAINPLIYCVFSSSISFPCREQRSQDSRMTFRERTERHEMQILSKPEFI
The assay can be described thus: Antagonist activity at human Gq-coupled NPSR1b expressed in human U2OS cells assessed as inhibition in neuropeptide S-induced beta-arrestin 2 recruitment at 20 uM incubated for 30 mins followed by neuropeptide S addition and measured after 90 or 180 mins by pathhunter beta-arrestin assay relative to control. The class given is cell-based. In a few lines:
as §1

The target in assay [8] is T5, Prolactin-releasing peptide receptor (Homo sapiens) (UniProt P49683).
T5 sequence (whole entry): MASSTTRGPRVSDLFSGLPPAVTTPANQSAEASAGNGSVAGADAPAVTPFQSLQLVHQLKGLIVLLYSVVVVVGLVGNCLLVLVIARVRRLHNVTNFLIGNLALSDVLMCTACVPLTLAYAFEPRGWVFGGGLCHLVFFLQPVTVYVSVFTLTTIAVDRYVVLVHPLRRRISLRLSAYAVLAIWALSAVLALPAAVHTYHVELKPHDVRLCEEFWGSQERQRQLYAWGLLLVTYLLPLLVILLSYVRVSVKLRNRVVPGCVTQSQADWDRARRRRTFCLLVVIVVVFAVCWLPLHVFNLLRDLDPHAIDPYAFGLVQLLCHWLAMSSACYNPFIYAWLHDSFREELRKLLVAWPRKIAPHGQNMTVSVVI
The assay can be described thus: Antagonist activity at human Gq-coupled PRLHR expressed in CHOK1 cells assessed as inhibition in prolactin releasing peptide (1 to 31)-induced beta-arrestin 2 recruitment at 20 uM incubated for 30 mins followed by prolactin releasing peptide (1 to 31) addition and measured after 90 or 180 mins by pathhunter beta-arrestin assay relative to control. The class given is cell-based. In a few lines:
as §1

Another assay concerns the target Prostacyclin receptor (Homo sapiens, UniProt P43119). Kind of assay: Antagonist activity at human Gs-coupled PTGIR assessed as inhibition in beraprost-induced beta-arrestin 2 recruitment at 20 uM incubated for 30 mins followed by beraprost- addition and measured after 90 or 180 mins by pathhunter beta-arrestin assay relative to control. Summed up:
as §1

Assay [9] deals with Histamine H1 receptor (Homo sapiens) (UniProt P35367). The settings on record: at 20 µM.
Histamine H1 receptor (Homo sapiens), sequence (P35367 whole entry): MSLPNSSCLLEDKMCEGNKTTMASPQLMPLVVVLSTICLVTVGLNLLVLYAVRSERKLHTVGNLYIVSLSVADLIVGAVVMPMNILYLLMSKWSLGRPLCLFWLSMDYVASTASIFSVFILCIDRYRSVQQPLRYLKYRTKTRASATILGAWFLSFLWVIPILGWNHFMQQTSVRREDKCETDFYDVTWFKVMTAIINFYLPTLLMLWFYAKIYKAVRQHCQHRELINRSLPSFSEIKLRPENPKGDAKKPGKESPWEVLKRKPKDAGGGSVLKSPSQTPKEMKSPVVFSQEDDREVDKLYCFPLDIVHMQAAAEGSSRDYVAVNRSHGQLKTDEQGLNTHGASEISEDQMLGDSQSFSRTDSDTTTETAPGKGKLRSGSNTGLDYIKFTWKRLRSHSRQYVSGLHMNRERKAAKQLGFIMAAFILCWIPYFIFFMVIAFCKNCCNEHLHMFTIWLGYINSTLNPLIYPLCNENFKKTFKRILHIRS
The subject of assay [10] is Mus musculus. Kind of assay: Suppression of drug-induced cocaine-seeking behavior in C57BL/6J mouse assessed as reduction in morphine-conditioned place preference at 60 nmol, icv administered 20 mins prior to behavioral morphine addition measured twice weekly for 7 weeks. The class given is functional, organism-based. The settings on record: in the assay text read “morphine-seeking” for “cocaine-seeking”. In a few lines:
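Male C57BL/6J mice, 7–11 weeks, 20–33 g. Three-compartment counterbalanced place conditioning. Test agent given i.c.v. in 10% Solutol HS 15/90% saline, 20 min before morphine (10 mg/kg i.p., in 0.9% saline). Mice then confined 40 min in the paired outer chamber. Saline i.p. conditioning in the opposite chamber followed 4 h later. Preference was scored in a 30 min automated test. n = 16–30/group; two-way ANOVA with Tukey post hoc.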

The test system of assay [11] is Mus musculus. Kind of assay: Suppression of drug-induced morphine-seeking behavior in C57BL/6J mouse assessed as reduction in stress-induced reinstatement of morphine-CPP at 60 nmol, icv administered 15 mins prior to testing by forced swim test.

Activity calls are given as the source filed them. The calls are words filed in the database; no cut-off is given here.

In ChEMBL document CHEMBL4342456, “Preventing Morphine-Seeking Behavior through the Re-Engineering of Vincamine's Biological Activity” (J Med Chem, 2020) one finds inhibition and Activity data, which are given here for six molecules.

Prostacyclin receptor, sequence (P43119 whole entry): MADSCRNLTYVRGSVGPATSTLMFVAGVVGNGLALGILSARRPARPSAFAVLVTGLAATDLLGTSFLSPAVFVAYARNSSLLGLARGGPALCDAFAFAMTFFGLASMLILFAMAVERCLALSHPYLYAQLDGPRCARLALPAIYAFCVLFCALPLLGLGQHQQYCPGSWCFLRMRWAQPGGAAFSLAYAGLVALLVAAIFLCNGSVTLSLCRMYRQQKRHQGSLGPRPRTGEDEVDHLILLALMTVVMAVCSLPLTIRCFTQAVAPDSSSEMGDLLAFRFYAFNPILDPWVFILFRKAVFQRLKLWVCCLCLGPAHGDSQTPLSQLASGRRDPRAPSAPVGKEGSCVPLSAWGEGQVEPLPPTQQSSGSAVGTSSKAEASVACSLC
Cannabinoid receptor 1, sequence (P21554 whole entry): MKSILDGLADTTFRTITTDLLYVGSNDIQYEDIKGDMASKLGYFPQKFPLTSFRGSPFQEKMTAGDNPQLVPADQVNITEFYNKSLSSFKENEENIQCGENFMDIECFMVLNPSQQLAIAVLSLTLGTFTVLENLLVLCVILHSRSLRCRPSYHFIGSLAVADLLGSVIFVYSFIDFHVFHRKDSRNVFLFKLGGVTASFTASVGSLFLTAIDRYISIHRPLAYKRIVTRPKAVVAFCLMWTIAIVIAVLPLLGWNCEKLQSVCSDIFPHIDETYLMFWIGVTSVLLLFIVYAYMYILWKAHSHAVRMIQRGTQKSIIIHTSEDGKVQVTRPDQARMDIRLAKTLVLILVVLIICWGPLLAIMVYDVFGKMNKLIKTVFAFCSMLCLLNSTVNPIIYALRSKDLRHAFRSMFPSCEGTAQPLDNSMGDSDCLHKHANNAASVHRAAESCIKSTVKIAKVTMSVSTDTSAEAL
D(2) dopamine receptor (Homo sapiens), sequence (P14416 whole entry): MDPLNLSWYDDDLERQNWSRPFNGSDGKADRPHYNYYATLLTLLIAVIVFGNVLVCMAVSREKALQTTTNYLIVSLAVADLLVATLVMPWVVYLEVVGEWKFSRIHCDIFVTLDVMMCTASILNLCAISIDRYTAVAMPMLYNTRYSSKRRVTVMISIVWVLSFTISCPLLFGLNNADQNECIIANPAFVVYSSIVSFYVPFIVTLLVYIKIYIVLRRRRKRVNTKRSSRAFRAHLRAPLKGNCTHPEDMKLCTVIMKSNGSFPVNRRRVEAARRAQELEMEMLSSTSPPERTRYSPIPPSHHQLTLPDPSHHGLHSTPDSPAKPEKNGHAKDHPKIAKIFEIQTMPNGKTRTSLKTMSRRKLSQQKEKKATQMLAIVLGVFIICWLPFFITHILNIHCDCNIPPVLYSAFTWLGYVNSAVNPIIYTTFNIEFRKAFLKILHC
C-C chemokine receptor type 8, sequence (P51685 whole entry): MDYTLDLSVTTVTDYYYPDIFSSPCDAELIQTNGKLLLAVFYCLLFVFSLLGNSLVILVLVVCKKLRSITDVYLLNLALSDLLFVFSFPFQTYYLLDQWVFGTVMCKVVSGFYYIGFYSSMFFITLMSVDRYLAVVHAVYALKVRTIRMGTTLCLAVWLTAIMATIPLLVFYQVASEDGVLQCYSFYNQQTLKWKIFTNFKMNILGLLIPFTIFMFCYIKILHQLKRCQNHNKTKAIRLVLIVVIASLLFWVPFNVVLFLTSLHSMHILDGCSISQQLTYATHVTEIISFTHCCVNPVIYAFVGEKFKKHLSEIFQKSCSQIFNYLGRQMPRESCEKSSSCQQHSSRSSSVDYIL
C-X-C chemokine receptor type 4 (Homo sapiens), sequence (P61073 whole entry): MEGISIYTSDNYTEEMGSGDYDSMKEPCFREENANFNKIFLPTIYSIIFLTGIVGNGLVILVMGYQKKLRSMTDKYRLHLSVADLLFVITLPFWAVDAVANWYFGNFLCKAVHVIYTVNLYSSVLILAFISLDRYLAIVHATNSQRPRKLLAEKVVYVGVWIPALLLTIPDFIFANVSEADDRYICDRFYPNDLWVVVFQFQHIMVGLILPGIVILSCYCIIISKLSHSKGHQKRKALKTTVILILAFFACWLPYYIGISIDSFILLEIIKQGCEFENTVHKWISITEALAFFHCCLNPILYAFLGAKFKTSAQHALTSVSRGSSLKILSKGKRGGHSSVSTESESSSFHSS

In the case of `COC(=O)[C@@H]1[C@H]2C[C@H]3c4[nH]c5ccccc5c4CCN3C[C@@H]2CC[C@@H]1O`, the inhibition in assay [1] turned out to be 5%; in [2], 4%; at Cannabinoid receptor 1, 35%; on Cannabinoid receptor 2, 20%; in assay [3], 21%; in assay [4] it was 102%. Also, the inhibition in assay [5] is 8%; in assay [6], 9%; in assay [7] it was -3%; in assay [8], 1%; on Prostacyclin receptor it was 8%.
On to `CC[C@@]12C=C(C(=O)OC)n3c(c(c4ccccc43)CCN(/C=C/C(=O)OC)CCC1)[C@@H]2c1ccc(O)cc1`, for which the inhibition in assay [1] worked out at 65%; in assay [2], 67%; at Cannabinoid receptor 1 it was 26%; at Cannabinoid receptor 2 it was 39%; in [3], 40%; in assay [4], 11%. The inhibition in assay [5] was determined as 35%; in [6], 10%; in assay [7] it was 24%; in [8], 70%; on Prostacyclin receptor, 84%; in [9], 16%.
For `CC[C@@]1(CC(=O)OC)CCCN2CC[C@]3(O)C(=Nc4ccccc43)[C@@H]21`, the inhibition was 17% in assay [1]; 24% in [2]; 4% at Cannabinoid receptor 1; 2% at Cannabinoid receptor 2; -9% in assay [3]; 0% in assay [4]. Further, the inhibition is -2% in assay [5]; -4% in [6]; 26% in assay [8]; 22% on Prostacyclin receptor; 8% in assay [9].
Consider `CC[C@]12CCCN3CCc4c(n(c5ccccc45)[C@@](O)(C(=O)OC)C1)[C@@H]32`, for which the inhibition in assay [1] is 8%; in assay [2], -8%; at Cannabinoid receptor 1, 0%; on Cannabinoid receptor 2, 11%; in [3] it was 10%; in [4], -10%. Further, the inhibition in assay [5] was 3%; in [6], 9%; in [8], 3%; on Prostacyclin receptor, -3%; in [9], 5%. Further, the result in the assay on Mus musculus [10] and with Mus musculus [11] was inactive.
With `CC[C@]12CCCN3CC[C@]4(C(=O)c5ccccc5N4C(=O)C1)[C@@H]32`, the inhibition in [1] is 6%; in [2] it was 22%; on Cannabinoid receptor 1 it was 0%; at Cannabinoid receptor 2 it was 13%; in assay [3], -10%; in assay [4] it was -5%. For the same molecule, the inhibition in [5] is 5%; in assay [6] it was 16%; in assay [7], -10%; in assay [8], -7%; on Prostacyclin receptor it was 22%; in assay [9], -3%.
In the case of `CC[C@@]1(CC(=O)NC2CCCC2)CCCN2CCc3c([nH]c4ccccc34)[C@@H]21`, the inhibition in assay [1] came to 28%; in [2], 43%; at Cannabinoid receptor 1 it was 1%; at Cannabinoid receptor 2, 17%; in [3], 4%; in assay [4], 98%. For the same molecule, the inhibition in assay [5] stood at 2%; in assay [6], 8%; in [8], 18%; at Prostacyclin receptor it was 41%; in [9], 21%.
